Experimental data from ChEMBL document CHEMBL1121658, “Novel immunosuppressive agents. Potent immunological activity of some bensothiopyrano [4,3-c]pyrazol-3-ones” (J Med Chem, 1981).

Assays:
Mus musculus [1] = assay: Immunological activity in mice as the percentage of suppression of the cellular response to EI4 tumor cells at 10 mg/kg; format: functional
Outline: (§1)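 Balb/c mice, groups of 10, immunized ip on day 0 with 10^7 EL4 ascites tumor cells. Dosed orally 10 mg/kg once daily days 0-9, in water with a little NaOH (circa pH 8.5); saline controls. On day 10, spleen cells (1.5×10^7 viable) incubated with 51Cr-labeled EL4 cells (0.5×10^6) for 3 h at 37 °C in 10% CO2. Lysis corrected for spontaneous release; reported as % inhibition of control lysis.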

Mus musculus [2] = organism: Mus musculus; assay: Compound was evaluated for the dose required to inhibit the cellular response to 50% (immune activity); format: functional
Outline: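 Cellular response to EL4 in Balb/c mice measured by spleen-cell lysis of 51Cr-labeled EL4 cells (3 h, 37 °C). Mice were given oral daily doses from day 0 to day 9 at several levels, tested up to 300 mg/kg. ED50 was obtained by linear interpolation between the doses giving above and below 50% inhibition.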

Mus musculus [3] = assay: Compound was evaluated for immunological activity in mice as the percentage of suppression of the humoral response to EI4 tumor cells at 10 mg/kg, po; format: functional
Outline: (§2)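 Balb/c mice, groups of 10, immunized ip on day 0 with 10^7 EL4 cells. Dosed orally 10 mg/kg once daily days 0-9, in water with a little NaOH (pH ~8.5); saline controls. Titer taken as the dilution giving 50% maximal lysis; reported as % inhibition of control titer.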

Mus musculus [4] = organism: Mus musculus; assay: Compound was evaluated for the dose required to inhibit the humoral response to 50% (immune activity); format: functional
Outline: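 Humoral response to EL4 in Balb/c mice measured as complement-dependent lysis titer of 51Cr-labeled EL4 cells by day-10 sera. Mice were given oral daily doses from day 0 to day 9 at several levels. ED50 was obtained by linear interpolation between the doses bracketing 50% inhibition of the control titer.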

[5] = Acid dissociation constant was determined; format: ADME
Outline: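 pKa by potentiometric titration in 2:1 dioxane-H2O (v/v) against 0.5 N NaOH; apparent pKa read as the pH at half-neutralization.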

Mus musculus [6] = assay: Compound was evaluated for immunological activity in mice as the percentage of suppression of the humoral response to EI4 tumor cells at 10 mg/kg, po; Data unreliable; format: functional, organism-based; parameters: dose 10 mg/kg; outline: as §2
Mus musculus [7] = assay: Compound was evaluated for immunological activity in mice as the percentage of suppression of the cellular response to EI4 tumor cells at 10 mg/kg, po; format: functional; outline: as §1

SMILES: Oc1c2c(nn1-c1ccc(C(F)(F)F)cc1)-c1ccccc1SC2
- Suppression (Mus musculus [1]): 71%
- ED50 (Mus musculus [2]): 6.5 mg/kg
- Suppression (Mus musculus [3]): >90%
- ED50 (Mus musculus [4]): 6 mg/kg

SMILES: Oc1c2c(nn1-c1c(Cl)cccc1Cl)-c1ccccc1SC2
- Suppression (Mus musculus [1]): 1%
- Suppression (Mus musculus [3]): 4%

SMILES: Sc1ncnc2nc[nH]c12 [MERCAPTOPURINE ANHYDROUS]
- Suppression (Mus musculus [1]): 63%
- Suppression (Mus musculus [3]): 52%

SMILES: Oc1c2c(nn1-c1ccc(Cl)cc1Cl)-c1ccccc1SC2
- Suppression (Mus musculus [1]): -4%
- Suppression (Mus musculus [3]): 20%

SMILES: Oc1c2c(nn1-c1ccc(Br)cc1)-c1ccccc1SC2
- Suppression (Mus musculus [1]): 84%
- ED50 (Mus musculus [2]): 3.3 mg/kg
- Suppression (Mus musculus [3]): >90%
- ED50 (Mus musculus [4]): 2 mg/kg
- pKa [5]: 7.13

SMILES: Oc1c2c(nn1-c1ccc(Cl)c(Cl)c1)-c1ccccc1SC2
- Suppression (Mus musculus [1]): 62%
- ED50 (Mus musculus [2]): 3 mg/kg
- Suppression (Mus musculus [3]): 87%
- ED50 (Mus musculus [4]): 1 mg/kg

SMILES: Oc1[nH]nc2c1CSc1ccccc1-2
- Suppression (Mus musculus [6]): Data unreliable
- Suppression (Mus musculus [1]): 1%

SMILES: Cn1nc2c(c1O)CSc1ccccc1-2
- Suppression (Mus musculus [1]): 14%
- Suppression (Mus musculus [3]): -3%

SMILES: Oc1c2c(nn1-c1ccccc1Cl)-c1ccccc1SC2
- Suppression (Mus musculus [1]): 8%
- Suppression (Mus musculus [3]): 45%
- pKa [5]: 7.74

SMILES: Oc1c2c(nn1-c1ccccn1)-c1ccccc1SC2
- Suppression (Mus musculus [1]): 2%
- Suppression (Mus musculus [3]): -19%

SMILES: Cc1ccc(-n2nc3c(c2O)CSc2ccccc2-3)cc1
- Suppression (Mus musculus [1]): 19%
- Suppression (Mus musculus [3]): 46%
- pKa [5]: 7.64

SMILES: O=P1(N(CCCl)CCCl)NCCCO1 (centres undefined) [CYCLOPHOSPHAMIDE ANHYDROUS]
- Suppression (Mus musculus [1]): 52%
- Suppression (Mus musculus [3]): >90%

SMILES: Oc1c2c(nn1-c1cccc(Cl)c1)-c1ccccc1SC2
- ED50 (Mus musculus [2]): 45 mg/kg
- Suppression (Mus musculus [3]): 67%
- ED50 (Mus musculus [4]): 9 mg/kg
- Suppression (Mus musculus [7]): 16%

SMILES: O=[N+]([O-])c1ccc(-n2nc3c(c2O)CSc2ccccc2-3)cc1
- Suppression (Mus musculus [6]): Data unreliable
- Suppression (Mus musculus [1]): 27%

SMILES: Oc1c2c(nn1-c1cccc(Cl)c1Cl)-c1ccccc1SC2
- Suppression (Mus musculus [1]): 5%
- Suppression (Mus musculus [3]): 51%
- pKa [5]: 7.28

SMILES: Oc1c2c(nn1CC(F)(F)F)-c1ccccc1SC2
- Suppression (Mus musculus [1]): -2%
- Suppression (Mus musculus [3]): 17%

SMILES: Oc1c2c(nn1-c1ccccc1)-c1ccccc1SC2
- Suppression (Mus musculus [6]): Data unreliable
- Suppression (Mus musculus [1]): 1%
- ED50 (Mus musculus [2]): 130 mg/kg
- ED50 (Mus musculus [4]): 70 mg/kg
- pKa [5]: 7.48

SMILES: COc1ccc(-n2nc3c(c2O)CSc2ccccc2-3)cc1
- Suppression (Mus musculus [1]): -11%
- ED50 (Mus musculus [2]): 240 mg/kg
- Suppression (Mus musculus [3]): -6%
- ED50 (Mus musculus [4]): 150 mg/kg
- pKa [5]: 7.76

SMILES: [O-][S+]1Cc2c(nn(-c3ccc(Cl)cc3)c2O)-c2ccccc21 (centres undefined)
- Suppression (Mus musculus [1]): >90%
- Suppression (Mus musculus [3]): >90%

SMILES: Cn1cnc([N+](=O)[O-])c1Sc1ncnc2[nH]cnc12 [AZATHIOPRINE]
- Suppression (Mus musculus [1]): -3%
- Suppression (Mus musculus [3]): 6%

SMILES: Oc1c2c(nn1-c1ccc(F)cc1)-c1ccccc1SC2
- Suppression (Mus musculus [1]): 86%
- ED50 (Mus musculus [2]): 5.5 mg/kg
- Suppression (Mus musculus [3]): >90%
- ED50 (Mus musculus [4]): 3.3 mg/kg

SMILES: Oc1c2c(nn1Cc1ccccc1)-c1ccccc1SC2
- Suppression (Mus musculus [1]): -3%
- Suppression (Mus musculus [3]): 0%

SMILES: Oc1c2c(nn1-c1cc(Cl)cc(Cl)c1)-c1ccccc1SC2
- Suppression (Mus musculus [1]): 19%
- ED50 (Mus musculus [2]): 31 mg/kg
- Suppression (Mus musculus [3]): 73%
- ED50 (Mus musculus [4]): 8 mg/kg

SMILES: Oc1c2c(nn1-c1ccc(Cl)cc1)-c1ccccc1SC2
- Suppression (Mus musculus [1]): >90%
- ED50 (Mus musculus [2]): 2 mg/kg
- Suppression (Mus musculus [3]): >90%
- ED50 (Mus musculus [4]): 0.5 mg/kg
- pKa [5]: 7.56

SMILES: O=c1c2csc3ccccc3c-2nn1-c1ccc(Cl)cc1
- Suppression (Mus musculus [1]): 63%
- Suppression (Mus musculus [3]): >90%

SMILES: CS(=O)(=O)c1ccc(-n2nc3c(c2O)CSc2ccccc2-3)cc1
- Suppression (Mus musculus [1]): 1%
- ED50 (Mus musculus [2]): > 300 mg/kg
- Suppression (Mus musculus [3]): 28%
- ED50 (Mus musculus [4]): 170 mg/kg
